This is a sample that favours compounds with a hit; in the whole collection about 2.2% have one here.
DDE Tn7 FP inh – DD(E)-Tn7 binding inhibition, primary FP screen | P02675 | FP displacement of FITC-Tn7 peptide from fibrin DD(E); 0% = median of compound wells per plate | inhibition, % at 8.3 µM | 370,000 compounds, 0.13% hits;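 active = inhibition above the mean of compounds falling within the control limits plus 3 SD of them, cut at about 14% in these data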;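 also: 0% = plate median of compound wells and 100% = 10 µM Aha-Tn7 peptide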
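Test system: human clot-derived fibrin DD(E) complex / Quantity: 2 µM final DD(E) protein / Incubation: 10 min plus 3 h, room temperature / Measured by: fluorescence polarization / Benchmarks: high control of 10 µM Aha-Tn7 peptide / Replicates: singlicate testing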
KLK7 zymogen act – activates the human kallikrein-7 zymogen; P49862; purified proKLK7, EDANS-DABCYL substrate fluorescence; 100% is mature enzyme control, 0% vehicle; activation, % at 7 µM; 370,000 compounds, 0.9% hits; AID 652039;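 active = activation above the mean of all tested compounds plus 3 SD, computed per campaign excluding outliers beyond control limits, cut at about 13% in these data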
MT1-MMP act inh – inhibitors of human MT1-MMP activation. AID 651647. 360,000 compounds, 0.061% hits. HT1080 RFP-PRO-GFP cells, GFP/RFP ratio fluorescence, overnight; percent of plate control window, DMSO zero. GFP/RFP ratio change, % at 20 µM;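 active = GFP/RFP ratio change of at least 30% with cell ATP level not reduced by more than half and red fluorescence within 50% of control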
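Compound: 20 µM single dose, 1% DMSO / System: HT1080 RFP-PRO-GFP cells / Controls: DMSO and RFP-L50D-GFP cell wells / Read-out basis: GFP/RFP fluorescence ratio / Schedule: overnight compound exposure at 37 °C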
SKN-1 block – inhibitors of C. elegans SKN-1; AID 624304; C. elegans VP596 Pgst-4::GFP/RFP ratio, acrylamide-induced, 24 h; 360,000 compounds, 0.49% hits; inhibition, % at 21.8 µM;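 active = interference check ratio from 0.5 to 1.5 plus GFP to RFP signal ratio inhibition reaching or exceeding a fixed threshold, cut at about 30% in these data, passing the limit was not always enough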
Tn6 DDE FP – inhibitors of Tn6 peptide binding to human fibrin DD(E). P02675. Fibrin DD(E) TRITC-Tn6 fluorescence polarization displacement. inhibition, % at 8.3 µM. 370,000 compounds, 0.21% hits. AID 720509;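 active = inhibition above a per-campaign cutoff: mean of compounds within control limits plus 3 SD, cut at about 15% in these data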;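 also: 0% = median of all compound wells on the plate and 100% = blocking peptide control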
Neddylation inh – inhibitors of human cullin neddylation; P61081+Q13564; TR-FRET cullin neddylation, biochemical; calls only at 25 µM; 360,000 compounds, 0.58% hits; in the data active = inhibition above about 36%
Target sequence (P61081 whole entry, looked up): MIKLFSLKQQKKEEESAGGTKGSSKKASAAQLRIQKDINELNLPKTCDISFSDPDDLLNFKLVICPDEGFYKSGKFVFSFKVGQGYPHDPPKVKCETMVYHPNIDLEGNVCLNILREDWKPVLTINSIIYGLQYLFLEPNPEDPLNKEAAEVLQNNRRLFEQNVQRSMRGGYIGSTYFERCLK
Target sequence (Q13564 whole entry, looked up): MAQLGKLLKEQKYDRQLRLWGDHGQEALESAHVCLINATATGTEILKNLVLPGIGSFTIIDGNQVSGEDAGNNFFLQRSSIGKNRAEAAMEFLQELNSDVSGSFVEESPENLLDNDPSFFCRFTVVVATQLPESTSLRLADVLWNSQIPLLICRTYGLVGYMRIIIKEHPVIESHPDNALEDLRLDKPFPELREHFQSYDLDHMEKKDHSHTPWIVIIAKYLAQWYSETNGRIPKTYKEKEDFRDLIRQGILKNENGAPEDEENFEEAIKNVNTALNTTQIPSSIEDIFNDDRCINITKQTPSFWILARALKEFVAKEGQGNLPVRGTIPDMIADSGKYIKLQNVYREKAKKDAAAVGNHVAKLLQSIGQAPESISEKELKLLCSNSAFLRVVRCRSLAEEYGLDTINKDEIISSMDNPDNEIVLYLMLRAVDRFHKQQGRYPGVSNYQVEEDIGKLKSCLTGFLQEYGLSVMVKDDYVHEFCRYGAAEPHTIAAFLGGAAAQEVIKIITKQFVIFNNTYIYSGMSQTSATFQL
* = called active by the depositor; i = inactive; / = no result shown; + = active, no number.

SMILES	DDE Tn7 FP inh	KLK7 zymogen act	MT1-MMP act inh	SKN-1 block	Tn6 DDE FP	Neddylation inh
O=C(Nc1ccc(Br)cc1Cl)c1cnccn1	8.5	-0.1	-4.7	61.4*	1.9	i
c1ccc(OCc2nc3ccccc3s2)cc1	-2.2	0.5	0.2	48.5*	-6.4	i
CCc1nc(N2CCCCC2)c2oc3ccccc3c2n1	2.4	-1.5	-3.4	23.0	0.7	i
Cc1ccc2c(COC(=O)c3ccccc3F)cc(=O)oc2c1	3.1	0.0	-3.6	16.0	4.6	i
Cc1csc2nc(O)c(C(=O)NC3CCCCC3C)c(=O)n12 (stereo unspecified)	-1.1	-0.1	-9.7	0.3	1.4	i
Cc1ccccc1CNC(=O)c1ccc2sc([C@H]3C[C@H](O)[C@@H](CO)O3)nc2c1	-2.1	0.4	2.0	39.2*	-2.3	i
O=C(NNC(=O)c1cccs1)c1csc(N2CCOCC2)n1	1.6	-0.6	/	-4.4	-1.1	i
CCOn1c(=O)c[n+]([O-])c2ccccc21	0.9	1.1	-33.2	-6.7	1.3	+
C[C@@H]1CN([C@@H](C)COC(=O)C(C)(C)C)C(=O)c2cc(NC(=O)Nc3ccccc3)ccc2O[C@@H](C)CCCCO[C@H]1CN(C)S(=O)(=O)c1ccc(F)cc1	-5.3	/	/	/	-16.2	/
C=CCOC(=O)COc1ccc2c(C)c(C)c(=O)oc2c1C	-2.0	5.6	4.6	1.7	3.9	+
COc1ccc2cc3cc(C(=O)NCc4ccc5c(c4)OCO5)oc3nc2c1	1.8	-66.3	2.2	8.2	-2.0	/
COc1cccc(/C=C2/NC(=O)N(CC(=O)Nc3ccc(C)cc3)C2=O)c1OCc1cccc(C(=O)O)c1	-4.6	0.1	-3.8	6.8	3.7	+
O=C(/C=C\Nc1ccccn1)c1ccccc1	0.1	0.2	-1.5	61.2*	5.5	i
Cc1oncc1-c1csc(-c2ccccc2Cl)n1	2.1	0.3	-0.1	44.7*	0.1	i
Cc1ccccc1-n1c(SCC(=O)O)nc2sc3c(c2c1=O)CCCC3	2.5	0.5	3.1	35.6*	-2.3	i
CC(C)C[C@@H](COCc1cccc(C(F)(F)F)c1)N1CCN(C(=O)c2ccc(C(F)(F)F)cc2)CCC1=O	0.7	-0.2	-10.0	-12.0	-3.0	i
O=C(NCc1ccc(F)cc1)Nc1ccccc1	-10.5	-0.2	-0.8	-12.1	-2.3	i
O=C(NC1CCN(C(=S)Nc2ccc(Cl)cc2)CC1)c1ccco1	3.7	-0.5	-0.8	47.3*	4.9	i
O=c1[nH]cccc1-c1nc2ccccc2n1Cc1cccc(Cl)c1	11.9	4.9	2.3	-3.1	-5.5	/
CN(C)S(=O)(=O)NC(c1ccccc1)c1ccccc1	-2.3	-0.2	-3.8	35.6*	-1.7	i
Cc1cccn2c(=O)c(C=Nc3ccccc3)c(NCc3ccco3)nc12	/	/	-8.6	40.8*	/	i
CCC(CC)NC(=O)COc1ccc(OC)cc1C=O	0.5	-33.7	-1.0	-4.6	1.0	+
CC1(C)CC(N=c2cc(-c3ccccc3)oc3ccc(Cl)cc23)CC(C)(C)N1	-3.5	-0.2	-6.6	-1.6	6.0	i
COc1ccccc1N1CCN(CC(=O)Nc2ccc3c(c2)OCCO3)CC1	5.6	-0.1	3.0	-22.5	-2.4	i
CN(CCOc1ccc(Cl)cc1)C(=O)c1cc(-c2ccco2)nc2ccccc12	-5.1	-11.7	-2.5	4.1	-0.5	+
SMILES	DDE Tn7 FP inh	KLK7 zymogen act	MT1-MMP act inh	SKN-1 block	Tn6 DDE FP	Neddylation inh
FC(F)(F)c1cc(Cl)c2nc(-c3ccccc3)cn2c1	2.0	0.5	0.9	41.2*	5.1	i
CCc1nnc(NC(=O)CSc2nc3c(cc2C#N)CCC3)s1	-1.4	-6.3	4.7	16.0	6.8	i
COCc1cc(C)nc2sc(C(=O)Nc3ccccc3Br)c(N)c12	3.1	2.4	1.0	0.7	2.5	/
Cc1sc(N/N=C/c2cccnc2)nc1-c1ccc(Cl)cc1	1.4	-0.1	-1.8	35.3*	-0.9	i
O=C(NCCc1c[nH]c2ccccc12)c1ccc([N+](=O)[O-])o1	7.8	-0.5	-8.3	-4.8	3.8	i
CC(C)[C@H](NC(=O)OCc1ccccc1)C(=O)OCC(=O)NC1(C#N)CCCC1	14.7*	-0.5	-2.0	5.2	13.8	i
CCOC(=O)N1CCC(c2cc(=O)n3[nH]ccc3n2)CC1	-1.7	1.6	-1.0	-2.6	6.1	+
COc1cc2c(Cc3ccccc3)cncc2cc1O	6.4	-26.9	0.0	6.8	4.8	/
O=C(Nc1ccc(SC(F)F)cc1)c1ccccc1F	6.2	0.0	4.8	41.0*	9.1	i
CNc1cccc2c1C(=O)c1ccccc1C2=O	-1.5	-0.4	25.3	45.1*	-3.8	i
CC(C)OCCCNC(=O)c1cc2c(=O)n(C)c3ccccc3c2n1C	-2.1	0.4	4.2	14.1	7.4	i
CCN(CC(=O)Nc1ccc(NC(C)=O)cc1)C(=O)/C=C/c1cn(-c2ccccc2)nc1-c1cccs1	0.2	-22.5	2.6	14.1	-5.6	+
c1ccc(N2CCN(c3cnc4ccccc4n3)CC2)cc1	8.3	0.6	-1.2	47.0*	6.5	i
O=C(C1CCC(=O)N1Cc1cccs1)N1CCOCC1 (stereo unspecified)	2.1	0.1	0.2	8.2	0.0	i
Oc1ccccc1C=NNC(=S)Nc1ccc(F)cc1	-1.4	-39.0	2.7	0.8	4.4	+
CCOc1ccc(N(C)S(=O)(=O)c2c[nH]c(C(=O)OC)c2)cc1	5.0	-0.1	1.4	14.0	-3.9	i
CCn1cc(C(=O)NCC2CCCO2)c2cc(OC)c(OC)cc2c1=O (stereo unspecified)	-8.1	0.1	2.0	14.5	2.4	i
Nn1c(SCc2ccccc2F)nnc1-c1ccncc1	-3.3	1.3	2.9	10.2	-7.4	i
CCOCCCNC(=O)C(NC(=O)c1ccccc1O)c1ccc(Cl)cc1 (stereo unspecified)	/	/	-1.0	3.6	/	+
CC12CCC(=O)N1C(C(=O)Nc1ccccc1N1CCCC1)CS2 (stereo unspecified)	-0.9	-0.1	-3.0	11.4	7.1	i
C=CCN1C(=O)CS/C1=C(\C#N)S(=O)(=O)c1ccc(C)cc1	1.9	0.8	38.1	33.8*	3.3	i
COc1ccccc1N1CCN(CCC(=O)Nc2ccc3c(c2)OCO3)CC1	-1.3	0.7	1.6	48.5*	2.5	i
Fc1ccc(OCc2nc3ccccc3s2)cc1	-5.3	0.3	-4.3	38.3*	1.6	i
